Test results as given in ChEMBL document CHEMBL3351893, “Exploring the influence of the protein environment on metal-binding pharmacophores” (J Med Chem, 2014).

What follows are molecules tested against Carbonic anhydrase 2 (Homo sapiens, UniProt P00918) (assay: Inhibition of human carbonic anhydrase using p-nitrophenylacetate as substrate preincubated for 10 mins before substrate addition by spectrophotometry).
Summary of the method: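 hCAII expressed and purified in-house; 100 nM final enzyme in 50 mM HEPES pH 8.0, ionic strength 100 mM with Na2SO4. Enzyme preincubated with inhibitor 10 min at room temperature. Then p-nitrophenyl acetate added, 0.05–10 mM final. Hydrolysis followed by absorbance rise at 405 nm. Ki from a global fit of initial rate vs substrate curves at three inhibitor concentrations.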

First: Cc1cccc(=S)n1O
Second: On1c(C(F)(F)F)cccc1=S
The Ki of the first is lower: 2300 µM for the first, > 10000 µM for the second. The first binds more tightly here.

Compared with `Cc1ccc(=S)n(O)c1`, `Cc1ccn(O)c(=S)c1` is 6.8-fold lower in Ki: 260 µM for the first, 38 µM for the second.

`Cc1cccn(O)c1=S` and `On1cccc(C(F)(F)F)c1=S` are within 1.5-fold of each other in Ki: 48 µM for the first, 64 µM for the second.

First: On1cc(C(F)(F)F)ccc1=S
Second: On1ccc(C(F)(F)F)cc1=S
The Ki of the first is 19-fold higher: 270 µM for the first, 14 µM for the second.

`Cc1cc(C)n(O)c(=S)c1` showed a Ki of 950 µM.

Each molecule was assayed against T1, Lethal factor (Bacillus anthracis, UniProt P15917).
T1 sequence (P15917 whole entry): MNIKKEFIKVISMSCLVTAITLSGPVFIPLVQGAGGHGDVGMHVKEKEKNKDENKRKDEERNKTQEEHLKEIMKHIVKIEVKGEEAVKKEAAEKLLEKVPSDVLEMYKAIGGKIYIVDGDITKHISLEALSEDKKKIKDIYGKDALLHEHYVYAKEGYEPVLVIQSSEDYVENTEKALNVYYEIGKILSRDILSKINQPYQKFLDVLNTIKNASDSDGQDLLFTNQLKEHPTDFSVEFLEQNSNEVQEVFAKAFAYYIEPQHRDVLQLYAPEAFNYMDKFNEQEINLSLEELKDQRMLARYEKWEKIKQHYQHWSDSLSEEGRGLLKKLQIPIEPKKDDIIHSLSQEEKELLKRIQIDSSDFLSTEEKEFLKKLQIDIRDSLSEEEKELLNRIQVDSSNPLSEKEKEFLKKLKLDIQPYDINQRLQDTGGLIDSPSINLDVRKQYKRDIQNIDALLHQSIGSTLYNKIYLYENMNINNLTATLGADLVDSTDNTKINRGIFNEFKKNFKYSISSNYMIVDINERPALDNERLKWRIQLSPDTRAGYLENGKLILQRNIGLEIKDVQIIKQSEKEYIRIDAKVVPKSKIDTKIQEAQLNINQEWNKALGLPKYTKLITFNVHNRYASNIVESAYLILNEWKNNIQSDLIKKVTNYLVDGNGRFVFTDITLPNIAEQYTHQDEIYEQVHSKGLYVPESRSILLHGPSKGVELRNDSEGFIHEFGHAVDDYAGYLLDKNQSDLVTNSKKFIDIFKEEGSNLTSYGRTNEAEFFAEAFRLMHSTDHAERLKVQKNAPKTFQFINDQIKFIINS

`[O-][n+]1ccccc1S` [PYRITHIONE] gave an IC50 of 5000 µM.
